Compound activity from PubChem.
An excerpt weighted towards active compounds, which were near 2.3% of everything screened.
TRPC4 inh – inhibitors of mouse TRPC4 channel, primary screen, Fluo4 calcium, HEK293 TRPC4beta/mu-opioid cells. DAMGO-evoked Fluo4 calcium flux; active compounds read low. B-score at 10 µM. Short transient receptor potential channel 4 (Mus musculus), Q9QUQ5. actives 0.39% (n = 300,000);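 active = B-score over 3 SD under the library average, no early fluorescence shift, positive overall ratio signal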
Target sequence (Q9QUQ5 whole entry, looked up): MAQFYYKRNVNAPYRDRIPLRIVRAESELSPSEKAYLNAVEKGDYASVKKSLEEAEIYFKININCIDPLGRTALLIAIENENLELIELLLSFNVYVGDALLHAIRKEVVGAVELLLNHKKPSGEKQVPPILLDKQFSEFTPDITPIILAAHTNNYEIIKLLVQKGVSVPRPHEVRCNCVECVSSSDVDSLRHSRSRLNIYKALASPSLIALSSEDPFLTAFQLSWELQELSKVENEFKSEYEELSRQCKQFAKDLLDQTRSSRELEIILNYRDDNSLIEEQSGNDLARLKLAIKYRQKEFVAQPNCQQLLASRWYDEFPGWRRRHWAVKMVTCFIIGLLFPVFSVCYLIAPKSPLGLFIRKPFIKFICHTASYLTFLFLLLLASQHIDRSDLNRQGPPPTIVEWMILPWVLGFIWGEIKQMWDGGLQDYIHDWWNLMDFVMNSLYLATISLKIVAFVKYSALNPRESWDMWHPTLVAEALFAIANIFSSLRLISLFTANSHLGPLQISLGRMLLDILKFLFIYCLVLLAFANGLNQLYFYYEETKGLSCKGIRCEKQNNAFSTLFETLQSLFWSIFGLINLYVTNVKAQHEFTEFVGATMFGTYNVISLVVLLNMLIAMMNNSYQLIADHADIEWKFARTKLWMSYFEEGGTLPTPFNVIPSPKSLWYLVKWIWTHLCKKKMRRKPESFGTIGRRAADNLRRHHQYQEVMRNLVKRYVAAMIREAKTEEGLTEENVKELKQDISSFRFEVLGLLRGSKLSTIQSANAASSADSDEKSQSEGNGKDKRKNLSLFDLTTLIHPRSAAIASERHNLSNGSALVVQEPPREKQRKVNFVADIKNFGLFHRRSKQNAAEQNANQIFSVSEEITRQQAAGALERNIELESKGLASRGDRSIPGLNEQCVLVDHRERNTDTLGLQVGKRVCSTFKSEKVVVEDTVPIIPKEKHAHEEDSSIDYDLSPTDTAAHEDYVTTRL
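Signal: kinetic Fluo4 fluorescence imaging of calcium influx. Material: stable TRPC4beta/mu-opioid receptor HEK293 cells. Probe or stimulus: DAMGO in two steps, submaximal then maximal.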
TRPC4 agonist – activators of mouse TRPC4 channel, primary screen, Fluo4 calcium, HEK293 TRPC4beta/mu-opioid cells; Short transient receptor potential channel 4 (Mus musculus), Q9QUQ5; Fluo4 calcium fluorescence; active compounds read high; actives 0.49% (n = 310,000); B-score at 10 µM;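 active = B-score above 5 SD of library B-scores, and initial fluorescence ratio not above library mean plus 5 SD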;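 also: positive B-score marks a calcium rise read as TRPC4 activation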
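Assay system – TRPC4beta and mu-opioid receptor HEK293 stable cells · Measured by – Fluo4 fluorescence, kinetic · Schedule – dye loading 45 min room temperature, 110 s kinetic read · Read-out – B-scored integrated calcium fluorescence ratio · Controls – buffer and maximal DAMGO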
TRPC4 potent – positive allosteric modulators of TRPC4, primary screen, cell-based, mouse TRPC4beta, HEK293 mu-opioid, Fluo-4 calcium; actives 0.42% (n = 310,000); Short transient receptor potential channel 4 (Mus musculus), Q9QUQ5; B-score at 10 µM; DAMGO EC20, Fluo-4 Ca2+ flux; active compounds read high;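 active = B-score of calcium response area above 5 SD of library B-scores, with initial fluorescence ratio within 5 SD of library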;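 also: B-score of integrated fluorescence ratio over time as area under calcium response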
TRPC6 inh – mouse TRPC6 channel inhibitors, primary screen, cell-based, HEK293, membrane potential dye; Short transient receptor potential channel 6 (Mus musculus), Q61143; ACh-evoked depolarization; active compounds read low; B-score at 10 µM; actives 1.1% (n = 310,000); AID 2553, 2010;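 active = B-score under library mean minus 3 SD, initial fluorescence not abnormally high, positive integrated signal ratio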;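 also: B-score derived from integrated fluorescence ratio over the kinetic read; more negative B-score means stronger inhibition of depolarization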
TRPC6 activator – mouse TRPC6 channel activators, primary screen, cell-based, HEK293, membrane potential dye | B-score at 10 µM | Short transient receptor potential channel 6 (Mus musculus), Q61143 | HEK293-TRPC6 membrane potential dye fluorescence; active compounds read high | AID 2550, 2010 | actives 0.13% (n = 310,000);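 active = B-score of the integrated fluorescence ratio above library mean plus 3 SD, and starting fluorescence ratio within library mean plus 5 SD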;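 also: higher score means more depolarization so channel activation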
* hit, by the source's call; i = inactive.

SMILES	TRPC4 inh	TRPC4 agonist	TRPC4 potent	TRPC6 inh	TRPC6 activator
CCN(CC)CCCN(C(=O)c1ccccc1C)c1nc(-c2ccc(OC)cc2)cs1	i	i	i	i	i
CCOC(=O)C(=NC1CCS(=O)(=O)C1)NNc1ccccc1Cl (stereo not given)	i	i	47*	i	i
CCCNc1nc2ccccc2n2c(C)nnc12	-6*	i	i	i	i
COc1ccc(C2C(C(C)=O)=C(O)C(=O)N2c2ccccn2)cc1 (stereo not given)	i	i	i	i	i
CCN(CC)CCNC(=O)c1ccc(NC(=O)C2CCN(S(=O)(=O)c3ccc4c(c3)OCCO4)CC2)cc1	i	i	i	i	i
CCc1ccc2[nH]c(=O)c(C3C(C#N)=C(N)Oc4c3ccc3cccnc43)cc2c1 (stereo not given)	i	i	i	-5.87*	i
CCN(Cc1ccccc1)c1ccc(/C=N/N=C(N)N)cc1	i	145*	i	i	i
Cc1ccsc1C(=O)NC1CCCN(Cc2ccc(Cl)cc2)C1 (stereo not given)	i	75*	i	i	i
Cc1cc(SCC#N)nc2ccccc12	-6*	i	i	i	i
CCOC(=O)N1CCN(C2=Nc3cccc4cccc2c34)CC1	i	i	i	-7.43*	i
CCCCn1c(N)c(N(CC)C(=O)c2cc(S(=O)(=O)N3CCCCCC3)ccc2OC)c(=O)[nH]c1=O	i	i	i	i	i
c1ccc(-c2nc3ccccc3[nH]2)nc1	i	i	i	i	i
Cc1ccc(C(=O)NNC(=S)NC(=O)c2ccc(Cl)cc2)cc1	i	222*	i	i	i
CCOC(=O)C1=NN(C(=O)c2cccc(Br)c2)C(O)(C(C)(C)C)C1 (stereo not given)	i	180*	i	i	i
Cc1nn(CC(=O)O)c(C)c1C	i	i	i	i	i
CCCCn1c(N)c(N(CCOC)C(=O)c2ccc(-c3ccc(C(C)=O)cc3)o2)c(=O)[nH]c1=O	i	i	92*	i	i
C=CCSc1nnc2n(-c3ccccc3OC)c(=O)c3c4c(sc3n12)CCC4	-6*	i	i	i	i
Cc1oc(-c2ccc(Cl)cc2)nc1CS(=O)CC(=O)NCCCN(C)C1CCCCC1 (stereo not given)	i	i	16*	i	i
CCOC(=O)N1CCN(C2CCCN(C(=O)c3cccc(N(C)C)c3)C2)CC1 (stereo not given)	i	i	i	i	i
COC(=O)c1c(NC(=O)C2CCCCC2C(=O)O)sc2c1CCCCC2 (stereo not given)	i	i	i	i	i
COC(=O)CC(NC(=S)NC(=O)c1ccccc1)c1ccc(Br)cc1 (stereo not given)	i	i	72*	i	i
CCn1nc(C)cc1C(=O)N1CCCC(C(=O)c2ccc(OC)cc2C)C1 (stereo not given)	i	i	i	i	i
CCC1Oc2ccc(C)cc2N(CC(=O)NCCCN2CCOCC2)C1=O (stereo not given)	i	i	i	i	i
CCC(C(=O)NCc1ccccn1)n1c2ccccc2c2nc(=O)cc(C)n21 (stereo not given)	i	i	i	i	i
CC1=C[C@@H](C)[C@@H](c2ccccc2)OC1=O	i	61*	i	i	i
SMILES	TRPC4 inh	TRPC4 agonist	TRPC4 potent	TRPC6 inh	TRPC6 activator
CC(CCN1C(Nc2ccccc2)=NC[C@@H]1Cc1ccccc1)c1ccccc1 (stereo not given in full)	i	i	i	i	i
Cc1nn(-c2ccccn2)c2nc(-c3cccs3)cc(C(=O)N3CCOCC3)c12	i	i	12*	i	i
CCC(C)C(NC(=O)OCc1ccccc1)C(=O)NCC(c1ccccc1)N(C)C (stereo not given)	-5*	i	i	i	i
CCN1CCN(c2nc(N)c([N+](=O)[O-])c(Nc3ccc(C)cc3)n2)CC1	i	i	17*	i	i
Cn1c(NCc2ccc(Cl)cc2)nc2ccccc21	i	i	i	i	i
N#Cc1c(-c2ccccc2)ccnc1N1CCOCC1	i	i	i	i	i
O=C(O)/C=C\C(=O)Nc1ccc(N2CCN(c3ccc(Cl)cc3)CC2)cc1	i	i	i	i	i
Cc1ccc(NC(=S)NC2CC3CCC(C2)N3Cc2ccco2)c(C)c1 (stereo not given)	i	116*	i	i	i
COC(=O)CSc1nnc2n(C3CCCCC3)c(=O)c3c4c(sc3n12)CCCC4	-6*	i	i	i	i
O=C1c2ccc(Oc3ccc4c(c3)C(=O)N(CCCO)C4=O)cc2C(=O)N1CCCO	i	71*	i	i	i
COc1ccccc1OCC(=O)Nc1ccc(S(=O)(=O)Nc2onc(C)c2C)cc1	i	i	i	i	i
C#CC[N+]1(CC#Cc2cccc3ccccc23)CCOCC1	i	i	37*	i	i
COc1ccc(CCNC(=O)c2coc(=O)c(Br)c2)cc1	i	i	i	i	i
Cc1nccn1C(c1ccccc1)c1ccccc1	i	i	i	i	i
N#Cc1ccc(-c2nc3ccc(Br)cc3c(=O)n2O)cc1	i	i	i	i	i
CCN1/C(=C/C=C/C=C/c2sc3ccccc3[n+]2CC)Sc2ccccc21	i	i	i	i	i
O=C(CCl)NC(=O)NC12CC3CC(CC(C3)C1)C2	-6*	i	i	i	i
Cc1cccc2c(=O)cc(C)n(CC(=O)N3CCOCC3)c12	i	i	i	i	i
COc1cccc(NCc2ccc([N+](=O)[O-])s2)c1	-6*	i	i	i	i
CCCn1c(=O)c2ccccc2n2c(SCCOc3ccccc3)nnc12	-7*	i	i	i	i
COc1cccc(NC(=O)c2ccccc2N2C(=O)C3C4C=CC(C5CC45)C3C2=O)c1 (stereo not given)	i	i	i	i	i
CC(C)(C)n1nnnc1C(c1ccc(Cl)cc1)N(Cc1cccnc1)Cc1ccco1 (stereo not given)	i	i	42*	i	i
COc1ccc(-n2c(-c3ccc(Br)cc3)nc(=S)c3c2CCCC3)cc1	i	i	i	i	i
N=c1n(Cc2ccccc2)c2ccccc2n1CC(O)COc1ccc(Cl)cc1Cl (stereo not given)	i	i	12*	i	i
